Measured values from ChEMBL document CHEMBL1144777, “An endophytic fungus from Hypericum perforatum that produces hypericin” (J Nat Prod, 2008).
The source made the active and inactive calls.

How the values were obtained:
Candida albicans = assay: Antimicrobial activity against Candida albicans DSM 1386 by disk diffusion method; assay type: functional, organism-based
Outline: (§1)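 Samples were fungal products from potato dextrose broth cultures, tested alongside authentic standards. Organic extracts of mycelia and broth were dried by rotary evaporation at 30 °C and redissolved in 1 mL HPLC-grade methanol.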

Staphylococcus aureus = assay: Antimicrobial activity against Staphylococcus aureus ssp. Aureus DSM 799 by disk diffusion method; assay type: functional; outline: as §1
[1] = system: Klebsiella pneumoniae subsp. pneumoniae; assay: Antimicrobial activity against Klebsiella pneumoniae ssp. ozaenae DSM 681 by disk diffusion method; assay type: functional, organism-based; outline: as §1
Pseudomonas aeruginosa = assay: Antimicrobial activity against Pseudomonas aeruginosa DSM 1128 by disk diffusion method; assay type: functional, organism-based; outline: as §1
[2] = system: Salmonella enterica subsp. enterica; assay: Antimicrobial activity against Salmonella enterica ssp. enterica DSM 9898 by disk diffusion method; assay type: functional, organism-based; outline: as §1
Escherichia coli = assay: Antimicrobial activity against Escherichia coli DSM 682 by disk diffusion method; assay type: functional, organism-based; outline: as §1
Aspergillus niger = assay: Antimicrobial activity against Aspergillus niger DSM 1988 by disk diffusion method; assay type: functional, organism-based; outline: as §1

Measured: Activity

Cc1cc(O)c2c(=O)c3c(O)cc(O)c4c5c(O)cc(O)c6c(=O)c7c(O)cc(C)c8c1c2c(c34)c(c78)c65
active: all assays above

Cc1cc(O)c2c(c1)C(=O)c1cc(O)cc(O)c1C2=O
active: all assays above
